According to ChEMBL document CHEMBL1157487, “Discovery of potent CCR4 antagonists: Synthesis and structure-activity relationship study of 2,4-diaminoquinazolines” (Bioorg Med Chem, 2008):
pIC50: −log10 of the molar value.

Tests used:
[1] = biological target: T1, C-C chemokine receptor type 4 (Homo sapiens) (UniProt P51679); assay: Displacement of [125I]CCl22 from human CCR4 receptor expressed in mouse B300-19 cells at 1 uM by SPA; type: cell-based
T1 sequence (whole entry): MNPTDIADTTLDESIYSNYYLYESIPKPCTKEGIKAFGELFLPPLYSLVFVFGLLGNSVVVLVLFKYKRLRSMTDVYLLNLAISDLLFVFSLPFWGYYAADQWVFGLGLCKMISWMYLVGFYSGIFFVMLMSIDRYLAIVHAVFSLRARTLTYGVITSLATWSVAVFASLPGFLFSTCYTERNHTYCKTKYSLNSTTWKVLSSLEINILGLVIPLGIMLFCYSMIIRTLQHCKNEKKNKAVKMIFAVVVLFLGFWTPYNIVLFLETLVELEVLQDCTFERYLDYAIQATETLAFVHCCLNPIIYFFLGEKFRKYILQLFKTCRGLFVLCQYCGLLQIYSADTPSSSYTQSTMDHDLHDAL
In short: (§1)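 SPA on whole human CCR4-expressing B300-19 cells (2×10^5/well) with 25 pM [125I]CCL22 and WGA SPA beads, test compound, in 50 mM Hepes pH 7.4, 5 mM MgCl2, 1 mM CaCl2, 0.1% BSA; 2 h, 25 °C. Nonspecific binding defined with 10 nM unlabeled CCL22. Duplicate, four concentrations, usually two determinations averaged. IC50 by non-linear curve fitting.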

[2] = biological target: T1, C-C chemokine receptor type 4 (Homo sapiens); assay: Antagonist activity at human CCR4 receptor expressed in mouse B300-19 cells at 1 uM by [35S]GTPgammaS binding assay; type: functional, cell-based
In short: (§2)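 Membranes from human CCR4-expressing B300-19 cells (1 µg protein/well) with 150 pM [35S]GTPγS, 2 µM GDP, 3 nM MDC (CCL22), WGA SPA beads, test compound in 20 mM Hepes-NaOH pH 7.05, 100 mM NaCl, 5 mM MgCl2, 0.2% BSA; 1.5 h, 25 °C. Percent inhibition against no-compound and no-CCL22 controls. Duplicate, four concentrations, usually two determinations averaged. IC50 by non-linear fitting.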

[3] = biological target: T2, C-C chemokine receptor type 4 (Homo sapiens, UniProt P51679); assay: Displacement of [125I]CCl22 from human CCR4 receptor expressed in mouse B300-19 cells by SPA; type: cell-based; in short: as §1
T2 sequence (P51679 whole entry): T1 sequence (whole entry)

[4] = Cytotoxicity against CCR4 expressing mouse B300-19 cells at 3 uM after 12 hrs by alamar blue assay; type: cell-based; details: b300-19, 12 h
In short: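 CCR4-expressing B300-19 cells (5×10^4/well) in RPMI 1640 with 10% FBS, 2-mercaptoethanol and antibiotics, 37 °C, 5% CO2, exposed to 0.3–10 µM compound for 12 h, then Alamar Blue for 4 h; fluorescence read at excitation 570 and emission 600 nm. Viability relative to untreated wells; minimum cytotoxic dose is the concentration lowering viability below 70%.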

[5] = biological target: T1, C-C chemokine receptor type 4 (Homo sapiens); assay: Antagonist activity at human CCR4 receptor expressed in mouse B300-19 cells assessed as CCL22-induced chemotaxis by bioluminescent assay; type: functional, cell-based
In short: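 Stably transfected B300-19 cells (human CCR4 cDNA, G418 selection) at 5×10^6 cells/mL in RPMI 1640 with 0.1% BSA, pretreated with test compound; placed over 3 nM human CCL22 in 5-µm-pore polycarbonate filter chambers, 3 h, 37 °C, 5% CO2. Migrated cells quantified by ATP bioluminescence. Controls without compound or without CCL22. Triplicate, four concentrations. IC50 by non-linear curve fitting.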

[6] = biological target: T3, C-C chemokine receptor type 4 (Mus musculus) (UniProt P51680); assay: Antagonist activity at mouse CCR4 receptor expressed in mouse B300-19 cells assessed as CCL22-induced chemotaxis by bioluminescent assay; type: functional, cell-based
T3 sequence (whole entry): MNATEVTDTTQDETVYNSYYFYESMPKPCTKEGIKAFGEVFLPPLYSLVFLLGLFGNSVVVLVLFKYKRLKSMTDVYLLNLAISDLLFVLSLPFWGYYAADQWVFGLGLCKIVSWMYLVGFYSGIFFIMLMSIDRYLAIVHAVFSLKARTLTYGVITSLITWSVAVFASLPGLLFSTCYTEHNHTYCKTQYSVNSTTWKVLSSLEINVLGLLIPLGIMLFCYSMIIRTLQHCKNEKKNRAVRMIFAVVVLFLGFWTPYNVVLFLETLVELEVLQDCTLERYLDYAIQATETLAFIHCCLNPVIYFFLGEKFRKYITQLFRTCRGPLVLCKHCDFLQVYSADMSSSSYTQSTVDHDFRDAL
In short: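 Chemotaxis of B300-19 stable transformants carrying mouse CCR4 cDNA, suspended at 5×10^6 cells/mL in RPMI 1640 plus 0.1% BSA with test compound; 1 nM mouse CCL22 in lower wells, 5-µm pore filters, 3 h at 37 °C, 5% CO2. Migrated cells counted by ATP bioluminescence. Triplicate at four concentrations. IC50 from non-linear curve fit.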

[7] = biological target: T2, C-C chemokine receptor type 4; assay: Antagonist activity at human CCR4 receptor expressed in mouse B300-19 cells by [35S]GTPgammaS binding assay; type: functional, cell-based; in short: as §2
[8] = biological target: T1, C-C chemokine receptor type 4 (Homo sapiens); assay: Antagonist activity at human CCR4 receptor expressed in mouse B300-19 cells assessed as CCL22-induced chemotaxis at 1 uM by bioluminescent assay; type: functional, cell-based

| Compound | inhibition [1] [%] | inhibition [2] [%] | pIC50 [3] | Activity [4] | Activity [5] [µM] | Activity [6] [µM] | pIC50 [7] | inhibition [8] [%] |
| --- | --- | --- | --- | --- | --- | --- | --- | --- |
| COc1cc2nc(NCCN3CCCCC3)nc(NC3CCCCCC3)c2cc1OC | 18 | 1 | – | – | – | – | – | – |
| COc1cc2nc(NC(C)C)nc(NC3CCCCCC3)c2cc1OC | 6 | < 0 | – | – | – | – | – | – |
| COc1cc2nc(N3CCC(N4CCCC4)CC3)nc(NC3CCCCCC3)c2cc1OC | 100 | 93 | 7.15 | Toxic | 0.2 | 0.13 | 7.72 | – |
| COc1cc2nc(N3CCC(N(C)C4CCCC4)CC3)nc(NC3CCCCCC3)c2cc1OC | 0 | 10 | – | – | 0.12 | 0.35 | 7.74 | – |
| COc1cc2nc(N3CCC(N4CCCC4)CC3)nc(NCCc3ccccc3)c2cc1OC | 4 | 7 | – | – | – | – | – | – |
| COc1cc2nc(N3CCN(C(C)C)CC3)nc(NC3CCCCCC3)c2cc1OC | 68 | 68 | 6.18 | – | – | – | 6.66 | – |
| COc1cc2nc(N3CCN(C4CCCCC4)CC3)nc(NC3CCCCCC3)c2cc1OC | 0 | 10 | – | – | 0.23 | 0.21 | 7.26 | – |
| COc1cc2nc(N3CCC(N4CCCC4)CC3)nc(N3CCOCC3)c2cc1OC | 2 | < 0 | – | – | – | – | – | – |
| CCOC(=O)N1CCC(Nc2nc(N3CCC(N4CCCC4)CC3)nc3cc(OC)c(OC)cc23)CC1 | 6 | 10 | – | – | – | – | – | – |
| COc1cc2nc(NCCCN3CCCC3)nc(NC3CCCCCC3)c2cc1OC | 16 | 35 | – | – | – | – | – | – |
| COc1cc2nc(N3CCOCC3)nc(NC3CCCCCC3)c2cc1OC | 8 | < 0 | – | – | – | – | – | – |
| COc1ccc2nc(N3CCC(N4CCCC4)CC3)nc(NC3CCCCCC3)c2c1 | – | 10 | – | – | 0.41 | 0.8 | 7.51 | – |
| COc1ccc2c(NC3CCCCCC3)nc(N3CCC(N4CCCC4)CC3)nc2c1 | – | 10 | – | – | 0.12 | 0.22 | 7.89 | – |
| COc1cc2nc(N(C)CCc3ccccc3)nc(NC3CCCCCC3)c2cc1OC | < 0 | < 0 | – | – | – | – | – | – |
| COc1cc2nc(N3CCC(N4CCCC4)CC3)nc(N3CCCCC3)c2cc1OC | 19 | 8 | – | – | – | – | – | – |
| COc1cc2nc(N3CCC(N4CCCC4)CC3)nc(N(C)C)c2cc1OC | < 0 | < 0 | – | – | – | – | – | – |
| COc1cc2nc(N3CCC(N4CCCC4)CC3)nc(NC3CCCCCCC3)c2cc1OC | 54 | 71 | 5.92 | – | – | – | 6.70 | – |
| COc1cc2nc(N3CCC(N4CCCC4)CC3)nc(NC3CCC(C(C)(C)C)CC3)c2cc1OC (stereo unspecified) | < 0 | 11 | – | – | – | – | – | – |
| COc1cc2nc(N3CCC(N4CCCC4)CC3)nc(NC3CCCC3)c2cc1OC | 17 | 18 | – | – | – | – | – | – |
| COc1cc2nc(N3CCCCC3)nc(NC3CCCCCC3)c2cc1OC | 11 | 7 | – | – | – | – | – | – |
| COc1cc2nc(C3CCN(C4CCCCC4)CC3)nc(NC3CCCCCC3)c2cc1OC | – | 10 | – | – | – | – | 6.29 | 12 |

| Compound | inhibition [1] [%] | inhibition [2] [%] | pIC50 [3] | Activity [4] | Activity [5] [µM] | Activity [6] [µM] | pIC50 [7] | inhibition [8] [%] |
| --- | --- | --- | --- | --- | --- | --- | --- | --- |
| COc1cc2nc(N3CCC(NC4CCCC4)CC3)nc(NC3CCCCCC3)c2cc1OC | 4 | < 0 | – | – | 0.1 | – | 7.89 | – |
| COc1cc2nc(N3CCC(N4CCCC4)CC3)nc(NC3CCCCC3)c2cc1OC | 54 | 71 | 5.72 | – | – | – | 6.32 | – |
| COc1cc2nc(NCCc3ccccc3)nc(NC3CCCCCC3)c2cc1OC | < 0 | 16 | – | – | – | – | – | – |
| COc1cc2nc(N3CCC(N4CCCC4)CC3)nc(NC3CCCCNC3=O)c2cc1OC (stereo unspecified) | 16 | 16 | – | – | – | – | – | – |
| COc1cc2nc(N3CCC(N4CCC(F)CC4)CC3)nc(NC3CCCCCC3)c2cc1OC | 0 | 10 | – | – | 0.31 | 0.6 | 7.49 | – |
| COc1cc2nc(N3CCC(N4CCCC4)CC3)nc(NCc3ccccc3)c2cc1OC | < 0 | 10 | – | – | – | – | – | – |
| COc1cc2nc(NCCCN3CCCC3=O)nc(NC3CCCCCC3)c2cc1OC | 8 | 8 | – | – | – | – | – | – |
| COc1cc2nc(NCc3cccs3)nc(NC3CCCCCC3)c2cc1OC | < 0 | 0 | – | – | – | – | – | – |
| COc1cc2nc(N3CCC(C(N)=O)CC3)nc(NC3CCCCCC3)c2cc1OC | < 0 | 17 | – | – | – | – | – | – |
| COc1cc2nc(N3CCC(Cc4ccccc4)CC3)nc(NC3CCCCCC3)c2cc1OC | < 0 | 1 | – | – | – | – | – | – |
| COc1cc2nc(N3CCN(c4ccccc4)CC3)nc(NC3CCCCCC3)c2cc1OC | 7 | 7 | – | – | – | – | – | – |
| COc1cc2nc(N3CCC(O)CC3)nc(NC3CCCCCC3)c2cc1OC | 3 | < 0 | – | – | – | – | – | – |
| CCNc1nc(N2CCC(N3CCCC3)CC2)nc2cc(OC)c(OC)cc12 | < 0 | 3 | – | – | – | – | – | – |
| COc1cc2nc(N3CCC(N(C)C)CC3)nc(NC3CCCCCC3)c2cc1OC | 77 | 65 | 6.14 | – | – | – | 6.59 | – |
| COc1cc2nc(N3CCC(C)CC3)nc(NC3CCCCCC3)c2cc1OC | 15 | 12 | – | – | – | – | – | – |
| c1ccc2c(NC3CCCCCC3)nc(N3CCC(N4CCCC4)CC3)nc2c1 | – | 10 | – | – | 1.4 | – | 6.70 | – |
| COc1cc2nc(N3CCC(N4CCCCC4)CC3)nc(NC3CCCCCC3)c2cc1OC | 100 | 92 | 7.14 | – | 0.14 | 0.039 | 7.74 | – |
| COc1cc2nc(N3CCC(N4CCCC4)CC3)nc(NC3CCN(Cc4ccccc4)CC3)c2cc1OC | < 0 | 4 | – | – | – | – | – | – |
| COc1cc2nc(NCc3ccccc3)nc(NC3CCCCCC3)c2cc1OC | < 0 | 13 | – | – | – | – | – | – |
| COc1cc2nc(N3CCN(C)CC3)nc(NC3CCCCCC3)c2cc1OC | < 0 | 13 | – | – | – | – | – | – |
